Measurements as given in ChEMBL document CHEMBL2331171, “Anti-malarial activity of new N-acetyl-L-leucyl-L-leucyl-L-norleucinal (ALLN) derivatives against Plasmodium falciparum” (Bioorg Med Chem Lett, 2013).
Where a SMILES comes first, the peptide text is derived from it. [ ]: non-standard residue; d: D form. Nle = CCCC[C@H](N)C(=O)O

How the values were obtained:
Plasmodium falciparum = experiment: Antimalarial activity against Plasmodium falciparum FCR-3 infected in erythrocytes assessed as reduction in parasitemia after 72 hrs by light microscopic analysis; assay type: functional, cell-based; conditions: FCR-3/Gambia
Procedure, shortened: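 P. falciparum FCR3 in erythrocytes exposed to compounds; parasitemia (parasite content of erythrocytes) counted microscopically; concentration giving 50% growth inhibition derived. Mean SD of three independent experiments, each in triplicate.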

[1] = Cytotoxicity against human HeLa cells assessed as growth inhibition after 48 hrs by MTS assay; assay type: cell-based
[2] = Therapeutic index, ratio of CC50 for human HeLa cells to IC50 for Plasmodium falciparum FCR-3; assay type: cell-based; conditions: HeLa cells versus Plasmodium falciparum FCR-3, read-out: Ratio CC50/IC50

`CC(C)(C)OC(=O)N[C@H](CCCNC(=O)OCc1ccccc1)C(=O)N[C@H](/C=C/C(=O)N1CCCC1)Cc1ccccc1` showed an IC50 (Plasmodium falciparum) of 11.4 µM, a CC50 at 48 h [1] of 153 µM and a selectivity ratio [2] of 13.4.
`CNC(=O)/C=C/[C@H](Cc1ccccc1)NC(=O)[C@@H](CCCNC(=O)OCc1ccccc1)NC(=O)OC(C)(C)C` gave an IC50 (Plasmodium falciparum) of 5 µM, a CC50 at 48 h [1] of 1060 µM and a selectivity ratio [2] of 157.
Work on `CCNC(=O)/C=C/[C@H](Cc1ccccc1)NC(=O)[C@@H](CCCNC(=O)OCc1ccccc1)NC(=O)OC(C)(C)C` yielded an IC50 (Plasmodium falciparum) of over 100 µM and a CC50 at 48 h [1] of 2000 µM.
For `CC(C)NC(=O)/C=C/[C@H](Cc1ccccc1)NC(=O)[C@@H](CCCNC(=O)OCc1ccccc1)NC(=O)OC(C)(C)C`, the IC50 (Plasmodium falciparum) was 9.29 µM, the CC50 at 48 h [1] was 314 µM and the selectivity ratio [2] was 33.8.
In the case of `CC(C)(C)OC(=O)N[C@H](CCCNC(=O)OCc1ccccc1)C(=O)N[C@H](/C=C/C=C/C(=O)N1CCCC1)Cc1ccccc1`, the IC50 (Plasmodium falciparum) is reported as over 100 µM and the CC50 at 48 h [1] is reported as 53.1 µM.
Work on `CN(C)C(=O)/C=C/C=C/[C@H](Cc1ccccc1)NC(=O)[C@@H](CCCNC(=O)OCc1ccccc1)NC(=O)OC(C)(C)C` yielded an IC50 (Plasmodium falciparum) of over 100 µM and a CC50 at 48 h [1] of 117 µM.
In the case of `CNC(=O)/C=C/C=C/[C@H](Cc1ccccc1)NC(=O)[C@@H](CCCNC(=O)OCc1ccccc1)NC(=O)OC(C)(C)C`, the IC50 (Plasmodium falciparum) is reported as 23.6 µM, the CC50 at 48 h [1] is reported as 281 µM and the selectivity ratio [2] is reported as 11.9.
`CC(C)(C)OC(=O)N[C@H](CCCNC(=O)OCc1ccccc1)C(=O)N[C@H](/C=C/C=C/C(=O)N1CCCCC1)Cc1ccccc1` gave an IC50 (Plasmodium falciparum) of 15.7 µM, a CC50 at 48 h [1] of 175 µM and a selectivity ratio [2] of 11.2.
Molecule `CNC(=O)/C=C/[C@H](Cc1ccccc1)NC(=O)[C@@H](CCCNC(=O)OCc1ccccc1)NCc1ccccc1` has an IC50 (Plasmodium falciparum) of 15.3 µM, a CC50 at 48 h [1] of 253 µM and a selectivity ratio [2] of 16.5.
Molecule `CNC(=O)/C=C/[C@H](Cc1ccccc1)NC(=O)[C@@H](CCCNC(=O)OCc1ccccc1)NCc1cc(OC)cc(OC)c1` has an IC50 (Plasmodium falciparum) of 16.4 µM, a CC50 at 48 h [1] of 259 µM and a selectivity ratio [2] of 15.8.
`CNC(=O)/C=C/[C@H](Cc1ccccc1)NC(=O)[C@@H](CCCNC(=O)OCc1ccccc1)NCc1ccc(OC)cc1` showed an IC50 (Plasmodium falciparum) of 16.7 µM, a CC50 at 48 h [1] of 461 µM and a selectivity ratio [2] of 27.6.
For `CNC(=O)/C=C/[C@H](Cc1ccccc1)NC(=O)[C@@H](CCCNC(=O)OCc1ccccc1)NCc1cccc(C)c1`, the IC50 (Plasmodium falciparum) was 5 µM, the CC50 at 48 h [1] was 242 µM and the selectivity ratio [2] was 48.3.
Work on `CNC(=O)/C=C/[C@H](Cc1ccccc1)NC(=O)[C@@H](CCCNC(=O)OCc1ccccc1)NC(C)C` yielded an IC50 (Plasmodium falciparum) of 56.3 µM, a CC50 at 48 h [1] of 611 µM and a selectivity ratio [2] of 10.8.
In the case of `CCCC[C@@H](C=O)NC(=O)[C@H](CC(C)C)NC(=O)[C@H](CC(C)C)NC(C)=O` (Ac-Leu-Leu-[Nle]-aldehyde), the IC50 (Plasmodium falciparum) is reported as 0.64 µM, the CC50 at 48 h [1] is reported as 25.1 µM and the selectivity ratio [2] is reported as 39.2.
